Measured values published in ChEMBL document CHEMBL4706625, “Synthesis of Guaianolide Analogues with a Tunable α-Methylene-γ-lactam Electrophile and Correlating Bioactivity with Thiol Reactivity” (J Med Chem, 2020).
Calls of active or inactive are those of the source. The calls are words filed in the database; no cut-off is given here.

Columns and labels:
[1] = Thiol-reactivity using 13C-labeled La antigen containing reactive cysteine C245 at 400 uM at 37 degreeC for 90 mins in absence of DTT by 2D 1H-13C HMQC ALARM NMR spectroscopy; format: ADME; settings: 1.5 h
Method in brief: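 ALARM NMR: compound (400 μM final) was incubated with 13C-methyl-labeled La antigen (50 μM final) at 37 °C for 90 min, without and with 20 mM DTT. Reactivity was scored from 13C-methyl chemical shift changes and attenuation of diagnostic peaks in 1H-13C HMQC spectra without DTT.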

[2] = Thiol-reactivity using La antigen containing reactive cysteine C245 at 0.5 mM incubated for 1 hr by MS analysis based ALARM MSPS analysis; settings: 500 µM
A549 [3] = experiment: Inhibition of TNFalpha-induced canonical NF-kappaB signaling (unknown origin) expressed in human A549 cells at 20 uM […] by NF-kappaB-driven luciferase reporter gene assay; format: cell-based; settings: time 500.0 min
[4] = Toxicity in African green monkey Vero cells assessed as reduction in cell viability incubated for 48 hrs by Alamar blue assay; format: cell-based, Chlorocebus sabaeus
HEK293 [5] = experiment: Inhibition of TNFalpha-induced canonical NF-kappaB signaling (unknown origin) expressed in HEK293 cells assessed as residual NF-kappaB activity at 7.5 uM pre-incubated for 30 mins followed by TNFalpha stimulation for 8 hrs by NF-kappaB-driven SEAP assay; settings: Homo sapiens, time 510.0 min
A549 [6] = experiment: Inhibition of TNFalpha-induced canonical NF-kappaB signaling (unknown origin) expressed in human A549 cells assessed as residual NF-kappaB activity at 10 uM […] by NF-kappaB-driven luciferase reporter gene assay; format: cell-based; settings: time 500.0 min
HEK293 [7] = experiment: Inhibition of TNFalpha-induced canonical NF-kappaB signaling (unknown origin) expressed in HEK293 cells assessed as residual NF-kappaB activity at 7.5 uM pre-incubated for 30 mins followed by TNFalpha stimulation for 8 hrs by NF-kappaB-driven SEAP assay; format: cell-based; settings: Homo sapiens, time 510.0 min
Method in brief: (§1)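 HEK293 cells stably carrying an NF-κB-driven SEAP reporter were grown in DMEM with 10% FBS, penicillin/streptomycin and 0.5 mg/mL G418 at 37 °C, 5% CO2. They were seeded at 5,000 cells/well 24 h ahead. Compounds (1–7.5 μM, 0.5% DMSO final) were added for 30 min, then TNF-α at 22.5 ng/mL final for 8 h. Secreted SEAP in the medium was quantified chemiluminescently, relative to the induced control set as 100%.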

A549 [8] = experiment: Inhibition of TNFalpha-induced canonical NF-kappaB signaling (unknown origin) expressed in human A549 cells assessed as residual NF-kappaB activity at 20 uM […] followed by TNFalpha stimulation for 8 hrs by NF-kappaB-driven luciferase reporter gene assay; format: cell-based; settings: time 500.0 min
HEK293 [9] = experiment: Inhibition of TNFalpha-induced canonical NF-kappaB signaling (unknown origin) expressed in HEK293 cells at 7.5 uM pre-incubated for 30 mins followed by TNFalpha stimulation for 8 hrs by NF-kappaB-driven SEAP assay; format: cell-based; settings: Homo sapiens, time 510.0 min; method in brief: as §1
A549 [10] = experiment: Inhibition of TNFalpha-induced canonical NF-kappaB signaling (unknown origin) expressed in human A549 cells at 10 uM […] by NF-kappaB-driven luciferase reporter gene assay; format: cell-based; settings: time 500.0 min

Compound: CCN(CC)c1ccc2c(C)c(-c3ccc(N4C(=O)C=CC4=O)cc3)c(=O)oc2c1
- Activity [1]: Active
- Activity [2]: Active

Compound: C=C1C(=O)N[C@@H]2C3=CC(=O)CC3=C(C)CC[C@@H]12
- inhibition (A549 [3]): inactive
- IC50 at 48 h [4]: > 200 µM
- inhibition (HEK293 [5]): inactive

Compound: C=C1C(=O)O[C@H]2C3=C(c4ccccc4)C(=O)CC3=C(C)CC[C@H]12
- Activity [1]: Active
- Activity [2]: Active

Compound: C=C1C(=O)N[C@@H]2C3=C(c4ccccc4)C(=O)CC3=C(C)CC[C@@H]12
- inhibition (A549 [3]): inactive

Compound: C=C1C(=O)O[C@@H]2[C@H]3O[C@]3(C)CC/C=C(\C)CC[C@@H]12
- Activity (A549 [6]): 53%
- Activity (HEK293 [7]): 20%

Compound: C=C1C(=O)N(c2ccc(C(F)(F)F)cc2)[C@@H]2C3=C(c4ccccc4)C(=O)CC3=C(C)CC[C@@H]12 (relative stereo)
- Activity [1]: Not Active
- Activity (A549 [8]): 21%
- Activity (A549 [6]): 62%
- Activity [2]: Not Active
- Activity (HEK293 [7]): 44%

Compound: C=C1C(=O)N(C(C)=O)[C@@H]2C3=CC(=O)CC3=C(C)CC[C@@H]12 (relative stereo)
- Activity (A549 [8]): 28%
- Activity (A549 [6]): 59%
- Activity (HEK293 [7]): 19%

Compound: C=C1C(=O)N(C)[C@@H]2C3=C(c4ccccc4)C(=O)CC3=C(C)CC[C@@H]12 (relative stereo)
- inhibition (A549 [3]): inactive

Compound: C=C1C(=O)N(S(=O)(=O)c2ccc(C)cc2)[C@@H]2C3=C(c4ccccc4)C(=O)CC3=C(C)CC[C@@H]12 (relative stereo)
- inhibition (HEK293 [9]): 100%
- inhibition (A549 [10]): 100%

Compound: C=C1C(=O)N(c2ccc(OC)cc2)[C@@H]2C3=C(c4ccccc4)C(=O)CC3=C(C)CC[C@@H]12 (relative stereo)
- inhibition (A549 [3]): inactive
- inhibition (HEK293 [5]): inactive

Compound: C=C1C(=O)N(c2ccccc2)[C@@H]2C3=C(c4ccccc4)C(=O)CC3=C(C)CC[C@@H]12 (relative stereo)
- inhibition (A549 [3]): inactive
- inhibition (HEK293 [5]): inactive

Compound: OC(Cn1cncn1)(Cn1cncn1)c1ccc(F)cc1F [FLUCONAZOLE]
- Activity [1]: Not Active
- Activity [2]: Not Active
